Test results from ChEMBL document CHEMBL4732249, “Design, synthesis and biological evaluation of 2-aminoquinazolin-4(3H)-one derivatives as potential SARS-CoV-2 and MERS-CoV treatments” (Bioorg Med Chem Lett, 2021).

Key:
[1] = test system: SARS-CoV-2; assay: Antiviral activity against SARS-CoV-2 infected in African green monkey Vero cells assessed as inhibition of viral infection by measuring nucleocapsid protein level by immunofluorescence microscopic analysis; format: functional, organism-based; conditions: Severe acute respiratory syndrome coronavirus 2, Vero
[2] = test system: Vero; assay: Cytotoxicity against African green monkey Vero cells assessed as reduction of cell viability by WST-1 assay; format: cell-based; conditions: chlorocebus sabaeus
[3] = Selective index, ratio of CC50 for African green monkey Vero cells to IC50 for SARS-CoV-2 infected in African green monkey Vero cells
[4] = test system: Middle East respiratory syndrome-related coronavirus; assay: Antiviral activity against MERS-CoV infected in African green monkey Vero cells assessed as inhibition of viral infection by measuring reduction in spike protein level by immunofluorescence microscopic analysis; format: functional, organism-based
[5] = Stability in mouse microsomes assessed as as parent compound remaining after 30 mins; format: ADME, Microsome; conditions: read-out: Stabilty
Method in brief: (§1)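 Liver microsomes from human, mouse and rat were used. The read-out is percent of parent compound remaining after 30 min incubation.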

[6] = Stability in rat microsomes assessed as as parent compound remaining after 30 mins; format: ADME, Microsome; conditions: read-out: Stabilty; method in brief: as §1
[7] = Stability in human microsomes assessed as as parent compound remaining after 30 mins; format: ADME, Microsome; conditions: read-out: Stabilty; method in brief: as §1
[8] = test system: HFL1; assay: Cytotoxicity against human HFL-1 cells; format: cell-based
[9] = Cytotoxicity against CHO-K1 cells; format: cell-based, Cricetulus griseus; conditions: chinese hamster
[10] = Cytotoxicity against mouse NCTC clone 929 cells; format: cell-based
[11] = Cytotoxicity against mouse NIH3T3 cells; format: cell-based
[12] = target: hERG (KCNH2) (Homo sapiens, UniProt Q12809); assay: Inhibition of human ERG at 10 uM relative to control
Chain of hERG (KCNH2) (Q12809 whole entry): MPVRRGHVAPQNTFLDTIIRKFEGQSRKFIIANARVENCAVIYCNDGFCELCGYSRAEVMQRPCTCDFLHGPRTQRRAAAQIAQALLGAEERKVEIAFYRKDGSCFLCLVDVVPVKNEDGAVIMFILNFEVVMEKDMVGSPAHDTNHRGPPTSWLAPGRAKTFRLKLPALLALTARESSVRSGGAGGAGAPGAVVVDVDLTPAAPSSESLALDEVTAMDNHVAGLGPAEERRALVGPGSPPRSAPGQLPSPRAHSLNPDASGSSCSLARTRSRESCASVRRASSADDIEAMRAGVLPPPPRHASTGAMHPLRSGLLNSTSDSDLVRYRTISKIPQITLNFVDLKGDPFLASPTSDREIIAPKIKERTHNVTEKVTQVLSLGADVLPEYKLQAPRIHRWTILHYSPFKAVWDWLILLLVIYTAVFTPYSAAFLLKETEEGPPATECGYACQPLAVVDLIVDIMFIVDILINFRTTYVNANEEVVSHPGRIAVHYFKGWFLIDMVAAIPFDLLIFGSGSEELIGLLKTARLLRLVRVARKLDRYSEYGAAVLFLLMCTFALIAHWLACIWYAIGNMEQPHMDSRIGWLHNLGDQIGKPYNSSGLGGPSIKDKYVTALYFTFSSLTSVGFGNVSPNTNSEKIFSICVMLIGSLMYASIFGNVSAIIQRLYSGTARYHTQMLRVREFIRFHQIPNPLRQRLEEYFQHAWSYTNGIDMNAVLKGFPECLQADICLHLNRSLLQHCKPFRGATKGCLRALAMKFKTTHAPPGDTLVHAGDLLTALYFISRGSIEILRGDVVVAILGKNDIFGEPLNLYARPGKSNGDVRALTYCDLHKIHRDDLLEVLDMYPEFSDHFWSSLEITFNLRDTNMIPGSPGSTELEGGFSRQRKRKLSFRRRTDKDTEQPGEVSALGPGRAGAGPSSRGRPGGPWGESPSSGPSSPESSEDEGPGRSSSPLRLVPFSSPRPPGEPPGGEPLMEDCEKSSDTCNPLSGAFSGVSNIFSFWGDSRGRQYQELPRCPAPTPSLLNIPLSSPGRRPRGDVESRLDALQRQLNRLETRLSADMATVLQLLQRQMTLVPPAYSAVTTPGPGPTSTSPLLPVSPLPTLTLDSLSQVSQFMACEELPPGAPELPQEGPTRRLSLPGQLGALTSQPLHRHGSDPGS

[13] = target: T1, CYP1A2 (Homo sapiens, UniProt P05177); assay: Inhibition of CYP1A2 (unknown origin) at 10 uM relative to control; format: ADME
T1 sequence (P05177 whole entry): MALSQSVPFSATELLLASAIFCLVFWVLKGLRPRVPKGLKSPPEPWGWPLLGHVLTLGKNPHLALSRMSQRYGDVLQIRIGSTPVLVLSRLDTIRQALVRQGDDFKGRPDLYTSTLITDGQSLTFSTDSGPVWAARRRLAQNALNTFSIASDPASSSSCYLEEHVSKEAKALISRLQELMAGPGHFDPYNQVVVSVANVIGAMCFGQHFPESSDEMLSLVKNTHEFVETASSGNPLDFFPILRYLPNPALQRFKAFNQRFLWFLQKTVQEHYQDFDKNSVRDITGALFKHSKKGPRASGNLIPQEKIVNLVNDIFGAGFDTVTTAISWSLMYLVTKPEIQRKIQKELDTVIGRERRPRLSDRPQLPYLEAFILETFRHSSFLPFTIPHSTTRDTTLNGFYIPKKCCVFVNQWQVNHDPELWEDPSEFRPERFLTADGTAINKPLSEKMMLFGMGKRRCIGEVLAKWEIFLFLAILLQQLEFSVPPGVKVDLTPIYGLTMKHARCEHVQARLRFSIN

[14] = target: CYP2C9 (Homo sapiens, UniProt P11712); assay: Inhibition of CYP2C9 (unknown origin) at 10 uM relative to control; format: ADME
Chain of CYP2C9 (P11712 whole entry): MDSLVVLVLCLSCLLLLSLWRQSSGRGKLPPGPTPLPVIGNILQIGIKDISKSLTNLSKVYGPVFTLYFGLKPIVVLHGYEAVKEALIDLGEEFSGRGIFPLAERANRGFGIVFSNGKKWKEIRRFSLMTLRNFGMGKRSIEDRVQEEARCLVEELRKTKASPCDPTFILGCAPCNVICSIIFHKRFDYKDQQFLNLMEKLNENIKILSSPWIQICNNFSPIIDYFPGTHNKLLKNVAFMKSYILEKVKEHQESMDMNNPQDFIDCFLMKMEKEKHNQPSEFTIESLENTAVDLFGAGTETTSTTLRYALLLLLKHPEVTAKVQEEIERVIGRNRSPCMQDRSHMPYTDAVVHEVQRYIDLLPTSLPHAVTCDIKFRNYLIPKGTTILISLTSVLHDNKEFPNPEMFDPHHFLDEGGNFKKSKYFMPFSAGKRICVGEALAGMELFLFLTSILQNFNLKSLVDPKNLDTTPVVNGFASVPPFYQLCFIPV

[15] = target: CYP2C19 (Homo sapiens, UniProt P33261); assay: Inhibition of CYP2C19 (unknown origin) at 10 uM relative to control; format: ADME
Chain of CYP2C19 (P33261 whole entry): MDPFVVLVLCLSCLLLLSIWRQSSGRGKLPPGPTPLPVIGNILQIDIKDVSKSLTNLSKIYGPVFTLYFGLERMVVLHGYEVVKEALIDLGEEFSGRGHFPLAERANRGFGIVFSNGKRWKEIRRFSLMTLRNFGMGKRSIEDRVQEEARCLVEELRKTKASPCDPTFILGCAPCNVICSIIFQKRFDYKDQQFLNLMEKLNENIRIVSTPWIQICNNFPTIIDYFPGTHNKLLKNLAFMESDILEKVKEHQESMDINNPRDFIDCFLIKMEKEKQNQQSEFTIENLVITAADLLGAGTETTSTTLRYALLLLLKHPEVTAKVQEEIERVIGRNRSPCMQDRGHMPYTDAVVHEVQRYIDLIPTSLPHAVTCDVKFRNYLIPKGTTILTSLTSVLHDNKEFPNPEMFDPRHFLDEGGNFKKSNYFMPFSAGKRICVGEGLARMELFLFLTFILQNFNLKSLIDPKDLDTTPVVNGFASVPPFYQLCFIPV

[16] = target: CYP2D6 (Homo sapiens, UniProt P10635); assay: Inhibition of CYP2D6 (unknown origin) at 10 uM relative to control; format: ADME
Chain of CYP2D6 (P10635 whole entry): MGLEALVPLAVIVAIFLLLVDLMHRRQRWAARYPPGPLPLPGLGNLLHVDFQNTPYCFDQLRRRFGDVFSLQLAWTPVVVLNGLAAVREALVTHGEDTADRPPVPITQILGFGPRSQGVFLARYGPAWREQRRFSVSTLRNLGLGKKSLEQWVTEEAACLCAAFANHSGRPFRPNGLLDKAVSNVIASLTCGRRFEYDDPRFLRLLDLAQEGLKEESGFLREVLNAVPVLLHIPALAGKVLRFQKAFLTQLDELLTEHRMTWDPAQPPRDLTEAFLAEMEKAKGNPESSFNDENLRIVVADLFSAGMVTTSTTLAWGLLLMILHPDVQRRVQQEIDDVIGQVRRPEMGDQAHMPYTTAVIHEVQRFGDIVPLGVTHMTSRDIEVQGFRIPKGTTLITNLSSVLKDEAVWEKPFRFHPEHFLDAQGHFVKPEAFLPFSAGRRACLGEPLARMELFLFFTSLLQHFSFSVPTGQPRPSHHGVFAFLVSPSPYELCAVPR

[17] = target: CYP3A4 (Homo sapiens, UniProt P08684); assay: Inhibition of CYP3A4 (unknown origin) at 10 uM relative to control; format: ADME
Chain of CYP3A4 (P08684 whole entry): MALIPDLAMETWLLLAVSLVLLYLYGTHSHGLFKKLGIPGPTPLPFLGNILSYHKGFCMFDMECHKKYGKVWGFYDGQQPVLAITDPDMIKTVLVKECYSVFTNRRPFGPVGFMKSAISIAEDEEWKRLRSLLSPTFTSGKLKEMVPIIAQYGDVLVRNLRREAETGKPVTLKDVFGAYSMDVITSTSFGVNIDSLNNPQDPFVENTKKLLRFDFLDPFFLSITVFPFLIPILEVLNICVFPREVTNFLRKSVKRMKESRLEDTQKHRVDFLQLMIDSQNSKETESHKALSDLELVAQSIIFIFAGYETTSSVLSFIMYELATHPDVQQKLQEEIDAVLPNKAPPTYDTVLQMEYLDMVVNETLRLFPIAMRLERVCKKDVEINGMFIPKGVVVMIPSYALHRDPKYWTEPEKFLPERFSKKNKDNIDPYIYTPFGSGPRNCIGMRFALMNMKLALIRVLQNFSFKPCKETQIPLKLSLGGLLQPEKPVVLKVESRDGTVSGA

[18] = Oral bioavailability in rat at 10 mg/kg; format: ADME, organism-based; conditions: in vivo
Method in brief: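 Rats received oral dosing at 10 mg/kg alongside intravenous dosing at 2 mg/kg. Values are the mean of experiments using three rats.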

[19] = Selective index, ratio of CC50 for African green monkey Vero cells to IC50 for MERS-CoV infected in African green monkey Vero cells

**Q.** Which results are given for `O=c1[nH]c(Nc2cc(Cl)cc(Cl)c2)nc2cc(Cl)ccc12`?
**A.** IC50 [1]: 0.23 µM; CC50 [2]: > 25 µM; Ratio CC50/IC50 [3]: 110; IC50 [4]: 0.93 µM; remaining at 0.5 h [5]: 112%; remaining at 0.5 h [6]: 105%; remaining at 0.5 h [7]: 99%; CC50 [8]: 7.5 µM; CC50 [9]: 11 µM; CC50 [10]: 31 µM; CC50 [11]: > 100 µM; inhibition at 10 µM [12]: 38%; inhibition at 10 µM [13]: 15%; inhibition at 10 µM [14]: 18%; inhibition at 10 µM [15]: < 1%; inhibition at 10 µM [16]: 20%; inhibition at 10 µM [17]: 32%; bioavailability [18]: 15.6%; Ratio CC50/IC50 [19]: 27

**Q.** Which results are given for `O=c1[nH]c(Nc2cc(F)cc(F)c2)nc2cc(C(F)(F)F)ccc12`?
**A.** IC50 [1]: 0.2 µM; CC50 [2]: ≥ 7.6 µM; Ratio CC50/IC50 [3]: 38; IC50 [4]: 0.73 µM; Ratio CC50/IC50 [19]: 35

**Q.** Which results are given for `O=c1[nH]c(Nc2cc(Cl)cc(Cl)c2)nc2cc(C(F)(F)F)ccc12`?
**A.** IC50 [1]: 0.21 µM; CC50 [2]: 7.1 µM; Ratio CC50/IC50 [3]: 34; IC50 [4]: 0.96 µM; Ratio CC50/IC50 [19]: 7.6

**Q.** Which IC50 [1] does the source give for `CC(C)Nc1nc2cc(Cl)ccc2c(=O)[nH]1` here?
**A.** > 25 µM

**Q.** What about the CC50 [2] of the same compound?
**A.** > 25 µM

**Q.** What about the “Ratio CC50/IC50” value [3] of the same compound?
**A.** 1

**Q.** For `O=c1[nH]c(Nc2ccc(F)cc2F)nc2cc(Cl)ccc12`, which IC50 [1] is on record?
**A.** > 25 µM

**Q.** And the CC50 [2]?
**A.** > 25 µM

**Q.** And the “Ratio CC50/IC50” value [3]?
**A.** 1

**Q.** For `COc1cccc2nc(Nc3cc(F)cc(F)c3)[nH]c(=O)c12`, which IC50 [1] is on record?
**A.** > 25 µM

**Q.** And the CC50 [2]?
**A.** > 25 µM

**Q.** What about the “Ratio CC50/IC50” value [3] of the same compound?
**A.** 1

**Q.** Which results are given for `O=c1[nH]c(Nc2ccc(F)c(F)c2F)nc2cc(Cl)ccc12`?
**A.** IC50 [1]: 2.6 µM; CC50 [2]: > 25 µM; Ratio CC50/IC50 [3]: 9.4

**Q.** Which IC50 [1] does the source give for `COC(=O)c1cccc(Nc2nc3cc(Cl)ccc3c(=O)[nH]2)c1` here?
**A.** 8.8 µM

**Q.** What about the CC50 [2] of the same compound?
**A.** > 25 µM

**Q.** And the “Ratio CC50/IC50” value [3]?
**A.** 2.8

**Q.** For `O=c1[nH]c(Nc2cc(F)cc(F)c2)nc2cccc(O)c12`, which IC50 [1] is on record?
**A.** 0.47 µM

**Q.** What about the CC50 [2] of the same compound?
**A.** > 25 µM

**Q.** And the “Ratio CC50/IC50” value [3]?
**A.** 54

**Q.** And the IC50 [4]?
**A.** 1.1 µM

**Q.** And the “Ratio CC50/IC50” value [19]?
**A.** 22

**Q.** Which IC50 [1] does the source give for `O=c1[nH]c(NCC2CCCCC2)nc2cc(Cl)ccc12` here?
**A.** 14 µM

**Q.** What about the CC50 [2] of the same compound?
**A.** > 25 µM

**Q.** And the “Ratio CC50/IC50” value [3]?
**A.** 1.7

**Q.** Which results are given for `O=c1[nH]c(Nc2cc(Cl)cc(Cl)c2)nc2c(O)cccc12`?
**A.** IC50 [1]: 0.37 µM; CC50 [2]: > 25 µM; Ratio CC50/IC50 [3]: 65; IC50 [4]: 1.7 µM; Ratio CC50/IC50 [19]: 14

**Q.** Which results are given for `O=c1[nH]c(Nc2cc(Cl)cc(Cl)c2)nc2cc([N+](=O)[O-])ccc12`?
**A.** IC50 [1]: 0.51 µM; CC50 [2]: > 25 µM; Ratio CC50/IC50 [3]: 49; IC50 [4]: > 25 µM; Ratio CC50/IC50 [19]: 1

**Q.** With `Cc1cc(C)c2nc(Nc3cc(F)cc(F)c3)[nH]c(=O)c2c1` as the compound, how does the IC50 [1] read?
**A.** > 25 µM

**Q.** What about the CC50 [2] of the same compound?
**A.** > 25 µM

**Q.** What about the “Ratio CC50/IC50” value [3] of the same compound?
**A.** 1

**Q.** For `CCCCNc1nc2cc(Cl)ccc2c(=O)[nH]1`, which IC50 [1] is on record?
**A.** > 25 µM

**Q.** And the CC50 [2]?
**A.** > 25 µM

**Q.** What about the “Ratio CC50/IC50” value [3] of the same compound?
**A.** 1

**Q.** Which IC50 [1] does the source give for `O=c1[nH]c(Nc2cc(F)cc(F)c2)nc2c(Cl)c(Cl)ccc12` here?
**A.** 0.25 µM

**Q.** And the CC50 [2]?
**A.** > 25 µM

**Q.** And the “Ratio CC50/IC50” value [3]?
**A.** 98

**Q.** And the IC50 [4]?
**A.** 0.83 µM

**Q.** What about the “Ratio CC50/IC50” value [19] of the same compound?
**A.** 30

**Q.** For `O=c1[nH]c(Nc2ccc(F)cc2)nc2cc(Cl)ccc12`, which IC50 [1] is on record?
**A.** > 25 µM

**Q.** And the CC50 [2]?
**A.** > 25 µM

**Q.** And the “Ratio CC50/IC50” value [3]?
**A.** 1

**Q.** With `O=c1[nH]c(Nc2ccc(Cl)cc2Cl)nc2cc(Cl)ccc12` as the compound, how does the IC50 [1] read?
**A.** > 25 µM

**Q.** And the CC50 [2]?
**A.** > 25 µM

**Q.** What about the “Ratio CC50/IC50” value [3] of the same compound?
**A.** 1

**Q.** With `O=c1[nH]c(Nc2cc(F)cc(F)c2)nc2cc(Cl)ccc12` as the compound, how does the IC50 [1] read?
**A.** 0.24 µM

**Q.** What about the CC50 [2] of the same compound?
**A.** ≥ 18 µM

**Q.** What about the “Ratio CC50/IC50” value [3] of the same compound?
**A.** 74

**Q.** And the IC50 [4]?
**A.** 0.39 µM

**Q.** What about the “Ratio CC50/IC50” value [19] of the same compound?
**A.** 65

**Q.** With `O=c1[nH]c(Nc2cc(F)cc(F)c2)nc2cc([N+](=O)[O-])ccc12` as the compound, how does the IC50 [1] read?
**A.** 0.41 µM

**Q.** And the CC50 [2]?
**A.** > 25 µM

**Q.** What about the “Ratio CC50/IC50” value [3] of the same compound?
**A.** 61

**Q.** What about the IC50 [4] of the same compound?
**A.** 8.5 µM

**Q.** What about the “Ratio CC50/IC50” value [19] of the same compound?
**A.** 2.9
